HIF act: HIF pathway transcriptional activation | U2OS HRE-luciferase reporter, luminescence; normalized: DMSO 0%, desferrioxamine 100% | activation, % at 7.5 µM (by protocol) | 0.32% of 300,000 active | AID 1910;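 active means mean activation of at least 10% of the iron chelator positive control signal, with at least half of replicates also reaching 10%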
PfHsp90 set2: inhibits growth of yeast expressing Plasmodium falciparum Hsp90; S. cerevisiae expressing PfHsp90, BacTiter-Glo ATP, 48 h; yeast lacking PDR1 and PDR3 efflux regulators; inhibition, % at 9.4 µM; 0.32% of 310,000 active; AID 504621;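 active means every replicate shows inhibition above about 80%, whatever the replicate mean, limit read from the data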
T cruzi inh: T. cruzi replication inhibition. T. cruzi beta-gal in NIH3T3, luminescence, 90 h. inhibition, % (concentration not given with the values). 1.4% of 300,000 active. AID 1885;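 active means mean inhibition across valid replicates above about 55%, limit read from the data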;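 further: signal also drops with host cell toxicity which is not excluded here; higher percent means less beta-gal luminescence so fewer parasites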
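Assay system: NIH/3T3 fibroblasts plus reporter T. cruzi. Amount: NIH/3T3 cells, 5,000 per well. Buffer or medium: DMEM, 2% fetal bovine serum. Doses: compound pinned at 50 nL/well, DMSO. Schedule: ≥90 h infection period, 3 h prior cell attachment. Signal: luminescent β-galactosidase signal after 60 min lysis. Read-out: parasite load inhibition, %.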
SKKanGAS inh: SKKanGAS growth inhibition; S. pyogenes SKKanGAS, kanamycin growth, BacTiter-Glo, 6 h; inhibition, % at 7.5 µM; 1.3% of 300,000 active; AID 1662;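 active means mean replicate score, as percent of positive control median, at least 50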;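 further: strain carries kanamycin resistance gene driven by streptokinase promoter and grows in 40 µg/ml kanamycin; loss of luminescence reflects streptokinase promoter inhibition or plain growth inhibition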
CSC inhib: blocks cancer stem cells; cancer stem cell-like cells viability, luminescence; 1.1% of 300,000 active; inhibition, % at 7.5 µM; in the data active means inhibition above about 75%; tested in HMLE shEcad cells
Beta cell apopt: beta cell apoptosis inhibition | INS-1E cytokine-induced death, ATP luminescence, 48 h; percent of positive-control rescue, neutral wells zero | 0.8% of 300,000 active | protection from apoptosis, % (no concentration beside the values);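 active means Every replicate reaches about 75%, or at least half do and their mean reaches it too, limit read from the data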;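 further: higher means more ATP so stronger rescue from cytokine killing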
Hits are given with their value; – = inactive; ? = inconclusive; · = no result given. Shown are actives, neighbours in structure and some others; about 3.6% of the full set was active somewhere.

SMILES | HIF act | PfHsp90 set2 | T cruzi inh | SKKanGAS inh | CSC inhib | Beta cell apopt
CC(=O)N(C)Cc1ccc(C(=O)CCl)cc1 | – | – | 74 | – | – | –
CCOC(=O)c1sc2nc3c(SCC(=O)O)cc(C(=O)c4ccccc4O)cn3c(=O)c2c1C | – | – | – | – | – | –
Nc1ccc(C(=O)O)cc1[N+](=O)[O-] | – | – | – | – | – | –
COc1ccc(N2Cc3ccc(C(=O)N/N=C\c4ccc(O)cc4O)cc3C2)cc1 | – | · | – | – | 91 | –
CCOC(=O)c1c(-c2ccc(Cl)cc2)csc1NC(=O)CNCc1ccco1 | – | – | – | – | 77 | –
OC[C@@H]1[C@@H](c2ccc(F)cc2)C(c2ccccc2)=NN1c1ccccc1 | · | – | · | · | · | ·
Nc1ccc2nn(-c3cccc4ccccc34)nc2c1 | – | – | – | – | – | 74.6
O=[N+]([O-])c1nn(-c2ccccc2)[n+]([O-])c1N1CCN(c2ccccc2F)CC1 | – | – | 57 | – | – | –
CCN(CC(O)CON=C1c2ccccc2-c2ccccc21)S(=O)(=O)c1ccc(Cl)cc1 (centres undefined) | · | – | 62 | – | – | –
O=C(CSc1nc2ccccc2nc1N1CCCCC1)Nc1ccc(F)cc1 | – | – | – | – | – | –
COc1ccc(C)cc1N=Nc1ccc(O)c2ncccc12 | – | 108.9 | ? | 93.8 | · | ·
C#CCOCCOCCOCCNc1nc(N2CCN(C(=O)CCCCCCCCCCNC(=O)[C@H](CCCCN)n3cc(C[C@@H](C)CC)nn3)CC2)nc(N2CCN(C(=O)CCCCCCCCCCNC(=O)[C@@H]([C@H](C)O)n3cc(C)nn3)CC2)n1 | · | – | · | · | – | 99
Cc1ccc(-n2nc3c(=O)n(CCCC(=O)NCc4cccc(F)c4)nc(C)c3c2C)cc1 | – | – | – | – | – | –
O=C(/C=C/c1cccc([N+](=O)[O-])c1)NCc1cccnc1 | – | – | – | – | · | –
C=CCNC(=S)NNC(=O)c1ccc(=O)n(Cc2ccc(Cl)cc2Cl)c1 | – | – | – | – | – | ·
Cc1ccc(C(=O)NC(=C(Cl)Cl)S(=O)(=O)c2ccccc2)cc1 | – | – | – | – | 98.0 | –
Cc1cc(C)c(S(=O)(=O)c2ccccc2C)c(Cl)n1 | – | · | 54.8 | – | – | –
Cn1cccc1CC(=O)NNC(=O)Nc1ccc(Cl)cc1 | – | – | – | – | – | –
COc1ccc(NC(=O)COc2ccc(N(C)S(=O)(=O)c3ccc(Cl)cc3)cc2)cc1OC | – | · | – | – | · | –
COCCn1ccc2c(OCC(=O)Nc3ccccc3OC)cccc2c1=O | – | · | – | – | – | –
CCOc1ccc(C(=O)NC(=S)Nc2ccc(NC(=O)CC)cc2)cc1[N+](=O)[O-] | – | – | – | 53 | – | –
COc1ccc(C(=O)Nc2cccc(C(=O)N/N=C/c3ccc(OC)cc3OC)c2)cc1 | – | – | – | – | · | –
Cc1cccc2sc(NC(=O)C3CCN(S(=O)(=O)c4cc([N+](=O)[O-])ccc4Cl)CC3)nc12 | – | – | 68 | – | – | –
COc1cccc(-c2ncc3ccccc3c2COC(=O)CCC(=O)O)c1 | · | – | · | · | – | –
Oc1ccc(CCNc2ncnc3ccc(Cl)cc23)cc1 | – | – | – | – | 86 | 107
SMILES | HIF act | PfHsp90 set2 | T cruzi inh | SKKanGAS inh | CSC inhib | Beta cell apopt
CCCN1C(=O)/C(=C/c2ccc(C)s2)SC1=Nc1ccc(OC)cc1 | – | – | – | – | – | –
O=C(COc1ccccc1)N(Cc1cccc(F)c1)C1CCS(=O)(=O)C1 (centres undefined) | 18 | – | – | – | – | –
O=S(=O)(Nc1ccc(N=Nc2ccccc2)cc1)c1ccccc1 | – | – | – | – | · | –
CC(Nc1nc(-c2ccncc2)nc2ccccc12)c1ccccc1 (centres undefined) | – | – | 61 | – | – | –
O=C(Nc1ccccc1)c1ccc(Nc2c([N+](=O)[O-])cc([N+](=O)[O-])c3ccccc23)cc1 | – | – | 66 | – | – | –
O=C1c2c(Cl)c(Cl)c(Cl)c(Cl)c2C(=O)N1c1nccs1 | · | – | · | · | · | ·
Cc1cc(C)c(C(=O)N2CCCC(N3CCN(c4cccc(C(F)(F)F)c4)CC3)C2)o1 (centres undefined) | 135 | – | ? | – | – | –
OCC[C@H]1C[C@H](O)[C@@H](O)[C@]2(CCCc3ccccc3O2)O1 | · | – | · | · | – | –
CCOC(=O)C(=O)Nc1nc(-c2ccccc2)c(-c2ccccc2)o1 | – | – | – | – | – | –
O=c1cc(SCc2ccc(Cl)cc2Cl)nc[nH]1 | · | – | · | · | · | ·
O=C1NC(c2ccc(Br)cc2)Oc2ccccc21 (centres undefined) | – | – | – | – | – | –
